Screens: PubChem BioAssay, Johns Hopkins Ion Channel Center
Hits are enriched below; roughly 3.7% of the tested compounds scored in any of these assays.
KCNK9 block = inhibitors of human KCNK9 two-pore domain potassium channel | B-score at 10 µM | AID 488922 | hit rate 1.2% among 310,000 | HEK293 KCNK9, FluxOR thallium flux fluorescence; stronger effect = lower value;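 active = ratio B-score over 3 SD below the library mean, with starting fluorescence within 5 SD of its mean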;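 note: negative B-score means less thallium flux so channel inhibition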
KCNQ1 inh = blocks the human KCNQ1 potassium channel | B-score at 10 µM | AID 2642 | P51787 | hit rate 1.3% among 310,000 | CHO-K1 KCNQ1, FluxOR thallium flux fluorescence; stronger effect = higher value;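 active = compounds whose thallium flux B-score, printed positive for inhibition, exceeds three library SD while starting fluorescence stays within three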;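 note: channel opened by potassium depolarization with thallium stimulus after 20 min compound exposure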
KCNQ1 act = human KCNQ1 channel potentiation or activation; P51787; CHO-K1 KCNQ1, thallium flux FluxOR fluorescence; stronger effect = higher value; B-score at 10 µM; hit rate 0.35% among 310,000; AID 2648;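 active = fluorescence ratio B-score, a plate-corrected score, at least three library SD, with initial intensity B-score within 5 SD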
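Assay system: CHO-K1 cells stably expressing KCNQ1; Medium: assay buffer with matched DMSO; Also added: K+/Tl+ depolarizing stimulus; Dosing: single dose; Timing: dye 90 min, compound 20 min, room temperature; Measured by: kinetic FluxOR thallium fluorescence, 10-s 1-Hz baseline, 110-s post-stimulus read; Read-out: peak-minus-minimum fluorescence over initial fluorescence, negative-control normalized, B-scored.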
hERG protect = compounds protecting human hERG from proarrhythmic drug block. Q12809. CHO-hERG, FluxOR thallium flux, dofetilide IC70 present. activation (rescue from dofetilide block), less the hit threshold, % at 10 µM. hit rate 0.51% among 310,000. AID 1511;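 active = activation above the mean of controls blocked by dofetilide plus 5 SD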;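 note: thallium influx through hERG after potassium depolarization seen as dye fluorescence rise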
Kir21 inh = blocks the mouse Kir2.1 inward-rectifier potassium channel. P35561. HEK293-Kir2.1, FluxOR thallium flux fluorescence; stronger effect = lower value. B-score at 10 µM. hit rate 0.85% among 310,000. AID 1672;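 active = fluorescence ratio B-score at or below minus 3 SD of library scores, with starting-brightness B-score within 2 SD, cut at about -4.2 in these data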;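 note: channel flux triggered by added potassium and thallium sulfate stimulus; B-score of peak minus minimum fluorescence over baseline after thallium stimulus; more negative B-score means stronger Kir2.1 block with less thallium influx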
KCNK3 inh = human KCNK3 channel inhibition, primary screen; hit rate 0.84% among 340,000; AID 602410; O14649; CHO-KCNK3 thallium flux, FluxOR fluorescence; stronger effect = lower value; B-score at 10 µM;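 active = B-score under library mean minus 4 SD, starting fluorescence ratio at most library mean plus 5 SD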;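 note: more negative B-score means stronger inhibition of thallium flux through KCNK3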
Target sequence (O14649 whole entry, looked up): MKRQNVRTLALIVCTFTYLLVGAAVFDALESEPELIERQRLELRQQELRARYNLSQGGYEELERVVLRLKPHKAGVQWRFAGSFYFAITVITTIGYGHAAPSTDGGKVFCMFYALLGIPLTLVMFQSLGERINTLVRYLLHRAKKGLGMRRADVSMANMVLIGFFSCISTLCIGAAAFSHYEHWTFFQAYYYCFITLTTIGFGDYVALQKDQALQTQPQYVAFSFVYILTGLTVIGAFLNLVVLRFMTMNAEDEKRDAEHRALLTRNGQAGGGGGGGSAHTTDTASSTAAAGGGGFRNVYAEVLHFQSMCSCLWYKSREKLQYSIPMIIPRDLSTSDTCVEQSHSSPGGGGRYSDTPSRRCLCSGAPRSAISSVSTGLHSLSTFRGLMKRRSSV
* hit, by the source's call; i = inactive; . = not tested or not shown; ! = a repeat was not active.

SMILES	KCNK9 block	KCNQ1 inh	KCNQ1 act	hERG protect	Kir21 inh	KCNK3 inh
CCOc1ccc(CCNC(=O)CN(C)S(=O)(=O)c2cccs2)cc1OCC	i	i	i	-11	-0.08	i
COc1ccc(C(CC(=O)O)c2ccc3c(c2)OCO3)cc1 (stereo unspecified)	i	i	i	-3	-0.42	i
COc1ccccc1OCC#CCNC1CCCCC1C (stereo unspecified)	i	i	i	-22	-5.5*	i
CN(C)C(=O)c1c2c(nc3ccccc13)CCCC2	i	i	i	8.1*	-0.81	i
N#C/C(=N\Nc1ccccc1F)c1nc(-c2ccccc2)cs1	i	i	i	18*	-0.02	i
COc1ccc(CCN(C)C(=O)c2ccc(COc3ccccc3)o2)cc1OC	i	i	i	-11	-5.8*	i
CCCN(Cc1nnc(-c2cccs2)o1)C(=O)CN1C(=O)NC2(CCCCC2C)C1=O (stereo unspecified)	.	.	.	.	.	i
COc1ccc(N2C(=O)C(Cl)=C(NCc3ccccc3)C2=O)cc1	i	i	i	-7	-0.01	i
COc1ccc2c(c1)C(=O)N1[C@H]3c4cc(Br)ccc4OC[C@@H]3[C@H](c3ccccc3)[C@]1(C)C(=O)N2	.	.	.	.	.	i
CC(C)c1ccccc1-n1c(SCC(=O)N2CCc3ccccc3C2)nc2ccccc2c1=O	i	9*	i	-11	-0.73	i
CC(C)Cn1c(N)c(C(=O)COC(=O)C2Cc3ccccc3CN2S(C)(=O)=O)c(=O)n(C)c1=O (stereo unspecified)	.	.	.	.	.	i
N#Cc1c(N)nc(SCC(=O)C23CC4CC(CC(C4)C2)C3)c(C#N)c1-c1ccc(Cl)cc1	i	i	i	-8	-0.42	i
CC1=NNC(=O)C1CC(=O)N/N=C/C=C/c1ccccc1 (stereo unspecified)	i	i	i	21*	0.88	i
O=C(NCC1CCCO1)c1cc2c([nH]c3ccccc32)c(-c2cccc(Br)c2)n1 (stereo unspecified)	i	11*	i	-40	1	i
O=C(/C(=C/O)N=Nc1ccccc1)c1ccc(Cl)cc1	i	i	i	-7	0.66	i
Cn1ncnc1SCc1cn2cccnc2n1	i	i	i	-1	-1.6	i
CCCCN1C(=O)/C(=C/C=C2\SCCN2C)SC1=S	i	i	i	-16	-1.2	i
CN(C(=S)NC(=O)c1ccc(Cl)cc1)C1CCCCC1	i	i	12*	-4	-0.4	i
CCCCS(=O)(=O)/C=C\C=C/S(=O)(=O)CCCC	i	i	14*	-12	-1.7	i
O=C(O)CSc1cc(C(F)(F)F)nc(-c2ccccn2)n1	i	i	i	39*	0.63	i
Cc1ccc(NC(=S)N/N=C/c2c(C)[nH]c3ccccc23)cc1	i	6*	i	-9	-0.22	i
O=C(CCCSc1nc2ccccc2c(=O)[nH]1)c1ccc(F)cc1	i	i	i	-7	-3.3	i
Cc1cccc(C(=O)NNC(=S)NC(=O)c2ccccc2)c1	i	i	23*	-1	1.3	i
O=C(/C=C/c1cccc(Cl)c1)N1CCC(Cc2ccccc2)CC1	i	8*	i	-9	-0.15	i
S=c1[nH]cnc2sc(-c3ccccc3)cc12	i	i	132*	19*	1.4	i
N#Cc1ccc(NC(=O)Nc2ccc(Oc3ccc(NC(=O)Nc4ccc(C#N)cc4)cc3)cc2)cc1	i	9*	i	-15	-0.72	i
O=C(CCC1CCCCC1)NCCN1C2=NC[C@H](Cc3ccc(O)cc3)N2C[C@H]1Cc1ccc(O)cc1	i	i	i	-8	1.7	i
Cc1ccc2oc(C(=O)N(C)Cc3ccon3)c(C)c2c1	i	i	i	-8	0.77	i
CCN(c1ccccc1C)S(=O)(=O)c1cc2c3c(c1)CCC(=O)N3CCC2	i	i	i	-10	0.38	i
N#Cc1nc(COc2ccc(Cl)cc2Cl)oc1N1CCN(c2ccccc2)CC1	-6.6*	i	i	-17	0.68	i
